Experiments:
[1] = Half life after intravenous administration in rat; assay type: ADME, organism-based; settings: in vivo
B1 bradykinin receptor [2] = biological target: T1, B1 bradykinin receptor (Rattus norvegicus, UniProt P97583); assay: Compound was tested for inhibition against rat Bradykinin receptor B1
T1 sequence (P97583 whole entry): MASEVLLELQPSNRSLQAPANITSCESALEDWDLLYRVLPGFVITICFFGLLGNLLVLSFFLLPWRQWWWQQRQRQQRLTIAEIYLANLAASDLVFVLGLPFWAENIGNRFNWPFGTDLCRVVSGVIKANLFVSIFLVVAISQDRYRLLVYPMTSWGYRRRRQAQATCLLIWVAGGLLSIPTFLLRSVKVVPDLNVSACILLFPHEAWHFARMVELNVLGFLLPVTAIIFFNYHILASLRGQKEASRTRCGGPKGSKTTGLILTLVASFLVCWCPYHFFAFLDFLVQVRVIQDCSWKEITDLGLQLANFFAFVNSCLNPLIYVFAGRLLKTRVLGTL
Procedure, shortened: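 Radioligand binding using the appropriate radioligand on CHO cells stably expressing rat bradykinin B1 receptor; Ki (nM) determined radiometrically; interassay variability about 10%.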

[3] = Oral bioavailability in rat; assay type: ADME, organism-based; settings: in vivo
B1 bradykinin receptor [4] = biological target: T1, B1 bradykinin receptor; assay: Compound was tested for inhibition against rat Bradykinin receptor B1 using FLIPR assay
B1 bradykinin receptor [5] = biological target: T2, B1 bradykinin receptor (Homo sapiens, UniProt P46663); assay: Inhibition of human bradykinin B1 receptor
T2 sequence (P46663 whole entry): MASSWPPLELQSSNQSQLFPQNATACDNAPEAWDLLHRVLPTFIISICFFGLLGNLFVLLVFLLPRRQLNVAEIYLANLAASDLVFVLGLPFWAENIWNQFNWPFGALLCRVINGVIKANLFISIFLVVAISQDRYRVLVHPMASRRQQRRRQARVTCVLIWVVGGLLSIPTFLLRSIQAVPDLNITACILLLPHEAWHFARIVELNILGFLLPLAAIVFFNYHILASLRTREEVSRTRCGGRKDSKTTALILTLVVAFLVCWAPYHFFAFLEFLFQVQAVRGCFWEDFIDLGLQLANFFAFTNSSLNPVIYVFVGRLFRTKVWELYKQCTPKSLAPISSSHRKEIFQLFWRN

B1 bradykinin receptor [6] = biological target: T2, B1 bradykinin receptor; assay: Compound was tested for inhibition against human bradykinin B1 receptor using FLIPR assay

| Ki (B1 bradykinin receptor [5]) [µM] | SMILES | half-life [1] [h] | Ki (B1 bradykinin receptor [2]) [µM] | bioavailability [3] [%] | IC50 (B1 bradykinin receptor [4]) [µM] | IC50 (B1 bradykinin receptor [6]) [µM] |
| --- | --- | --- | --- | --- | --- | --- |
| – | CCCN1C(=O)[C@H](NC(=O)Nc2ccc(N3CCN(c4ccncc4)CC3)cc2)N=C(CCc2ccccc2)c2ccccc21 | 2.7 | 0.00092 | 3.4 | 0.0028 | – |
| 0.00137 | CCCN1C(=O)[C@H](NC(=O)Nc2ccc(N3CCC(N4CCCCC4)CC3)cc2)N=C(CCc2ccccc2)c2ccccc21 | 2.4 | 0.00197 | 4.9 | 0.00725 | 0.00483 |
| > 10 | CCCN1C(=O)C(NC(=O)Nc2ccc(N3CCN(c4ccccc4)CC3)cc2)N=C(C2CCCCC2)c2ccccc21 (configuration not stated) | – | – | – | – | – |
| 0.0975 | CCCN1C(=O)C(NC(=O)Nc2ccc(N3CCN(c4ccccn4)CC3)cc2)N=C(C2CCCCC2)c2ccccc21 (configuration not stated) | – | – | – | – | – |
| > 10 | CCCN1C(=O)C(NC(=O)Nc2ccc(N3CCCCC3)cc2)N=C(C2CCCCC2)c2ccccc21 (configuration not stated) | – | – | – | – | – |
| 0.085 | CCCN1C(=O)C(NC(=O)Nc2ccc(N3CCN(c4cccnc4)CC3)cc2)N=C(C2CCCCC2)c2ccccc21 (configuration not stated) | – | – | – | – | – |
| 0.141 | O=C(CCCN1C(=O)CN=C(C2CCCCC2)c2ccccc21)Nc1ccc(N2CCC(N3CCCCC3)CC2)cc1 | – | – | – | – | – |
| 0.055 | CCCN1C(=O)C(NC(=O)Nc2ccc(N3CCC(c4ccncc4)CC3)cc2)N=C(CCc2ccccc2)c2ccccc21 (configuration not stated) | – | – | – | – | – |
| 0.028 | CCCN1C(=O)C(NC(=O)Nc2ccc(N3CCC(N(C)C)CC3)cc2)N=C(C2CCCCC2)c2ccccc21 (configuration not stated) | – | – | – | – | 0.164 |

| SMILES | Ki (B1 bradykinin receptor [5]) [µM] | half-life [1] [h] | Ki (B1 bradykinin receptor [2]) [µM] | bioavailability [3] [%] | IC50 (B1 bradykinin receptor [4]) [µM] | IC50 (B1 bradykinin receptor [6]) [µM] |
| --- | --- | --- | --- | --- | --- | --- |
| CCCN1C(=O)[C@H](NC(=O)Nc2ccc(N3CCC(N4CCCCC4)CC3)cc2)N=C(C2CCCCC2)c2ccccc21 | 0.00573 | 3.2 | 0.0183 | 10 | 0.059 | 0.0247 |
| CCCN1C(=O)[C@H](NC(=O)Nc2ccc(N3CCN(c4ccncc4)CC3)cc2)N=C(C2CCCCC2)c2ccccc21 | 0.00133 | 2.3 | – | 2.5 | 0.0242 | 0.008 |
| CCCN1C(=O)[C@H](NC(=O)Nc2ccc(N3CCC(N4CCCCC4)CC3)cc2)N=C(c2ccc(C)cc2)c2ccccc21 | 0.0134 | 4.3 | 0.017 | 32 | 0.027 | 0.0645 |
| CCCN1C(=O)[C@@H](NC(=O)Nc2ccc(N3CCC(N4CCCCC4)CC3)cc2)N=C(C2CCCCC2)c2ccccc21 | 1.02 | – | – | – | – | 2.2 |

Reference: ChEMBL document CHEMBL1144876, “Benzodiazepines as potent and selective bradykinin B1 antagonists” (J Med Chem, 2003)
